Assay results reported in ChEMBL document CHEMBL1828575, “Design, synthesis and antiproliferative activities of biarylolefins based on polyhydroxylated and carbohydrate scaffolds” (Eur J Med Chem, 2011).

Assays:
Type in all cases: functional
DU-145 = assay: Cytotoxicity against human DU145 cells assessed as cellular growth at 10 uM after 48 hrs by SRB assay
How it was run: (§1)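 NCI60 single-dose screen of cells in RPMI 1640 with 5% FBS and 2 mM L-glutamine, preincubated 24 h at 37 °C, 5% CO₂. Cells were then exposed 48 h to compound added from DMSO stock. TCA-fixed, stained with 0.4% SRB in 1% acetic acid, dye solubilised in 10 mM Tris base and read at 515 nm. Growth is given as percent of untreated control.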

SF-268 [1] = assay: Cytotoxicity against human SF268 cells assessed as cellular growth at 10 uM after 48 hrs by SRB assay
How it was run: (§2)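 NCI-60 panel lines grown in RPMI 1640 with 5% FBS and 2 mM L-glutamine. Plated at 5000–40,000 cells/well and preincubated 24 h at 37 °C, 5% CO₂, with time-zero plates fixed in TCA. Compounds, dissolved in DMSO and diluted in medium, were applied for 48 h. Cells were TCA-fixed (10% final for adherent, 16% for suspension) and stained with 0.4% SRB in 1% acetic acid. Dye was solubilised in 10 mM Tris base and read at 515 nm; growth was expressed as a percentage of untreated control.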

HL-60(TB) [2] = assay: Cytotoxicity against human HL-60(TB) cells assessed as cellular growth at 10 uM after 48 hrs by SRB assay
K562 = assay: Cytotoxicity against human K562 cells assessed as cellular growth at 10 uM after 48 hrs by SRB assay; how it was run: as §1
SR = assay: Cytotoxicity against human SR cells assessed as cellular growth at 10 uM after 48 hrs by SRB assay; how it was run: as §2
NCI-H460 = assay: Cytotoxicity against human NCI-H460 cells assessed as cellular growth at 10 uM after 48 hrs by SRB assay; how it was run: as §2
NCI-H226 = assay: Cytotoxicity against human NCI-H226 cells assessed as cellular growth at 10 uM after 48 hrs by SRB assay; how it was run: as §2
SNB-75 = assay: Cytotoxicity against human SNB75 cells assessed as cellular growth at 10 uM after 48 hrs by SRB assay; how it was run: as §2
U-251 = assay: Cytotoxicity against human U251 cells assessed as cellular growth at 10 uM after 48 hrs by SRB assay; how it was run: as §2
M14 = assay: Cytotoxicity against human M14 cells assessed as cellular growth at 10 uM after 48 hrs by SRB assay; how it was run: as §1
UACC-257 = assay: Cytotoxicity against human UACC257 cells assessed as cellular growth at 10 uM after 48 hrs by SRB assay; how it was run: as §2
OVCAR-3 = assay: Cytotoxicity against human OVCAR3 cells assessed as cellular growth at 10 uM after 48 hrs by SRB assay; how it was run: as §2
NCI/ADR-RES = assay: Cytotoxicity against human NCI/ADR-RES cells assessed as cellular growth at 10 uM after 48 hrs by SRB assay; how it was run: as §2
786-0 = assay: Cytotoxicity against human 786-0 cells assessed as cellular growth at 10 uM after 48 hrs by SRB assay; how it was run: as §1
ACHN = assay: Cytotoxicity against human ACHN cells assessed as cellular growth at 10 uM after 48 hrs by SRB assay; how it was run: as §1
TK-10 = assay: Cytotoxicity against human TK10 cells assessed as cellular growth at 10 uM after 48 hrs by SRB assay; how it was run: as §2
UO-31 [3] = assay: Cytotoxicity against human UO31 cells assessed as cellular growth at 10 uM after 48 hrs by SRB assay; how it was run: as §2
KM12 = assay: Antitumor activity against human KM12 cells after 48 hrs by SRB assay; details: KM12, 48 h
How it was run: (§3)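 NCI60 panel in RPMI 1640 with 5% FBS and 2 mM L-glutamine. Cells were plated at 5000–40,000/well by doubling time, held 24 h, then time-zero plates were TCA-fixed. Five concentrations (10-fold or half-log dilutions of DMSO stocks) were applied for 48 h at 37 °C, 5% CO2. Cells were fixed with cold TCA (10% final adherent, 16% suspension) and stained with 0.4% SRB. Bound dye was dissolved in 10 mM Tris and read at 515 nm. GI50, TGI and LC50 were calculated per line.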

T47D = assay: Antitumor activity against human T47D cells after 48 hrs by SRB assay
How it was run: (§4)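 NCI60 panel cells grown in RPMI 1640 with 5% FBS and 2 mM L-glutamine, plated at 5000–40,000 cells/well and preincubated 24 h at 37 °C, 5% CO₂. Compound was added from DMSO at five concentrations, 10-fold or 1/2 log dilutions, then incubated 48 h.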

UO-31 [4] = assay: Antitumor activity against human UO31 cells after 48 hrs by SRB assay; details: UO-31, 48 h; how it was run: as §4
UACC-62 = assay: Antitumor activity against human UACC62 cells after 48 hrs by SRB assay; details: UACC-62, 48 h; how it was run: as §4
HL-60(TB) [5] = assay: Antitumor activity against human HL-60(TB) cells after 48 hrs by SRB assay; details: HL-60, 48 h
How it was run: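 NCI60 screen: cells grown in RPMI 1640 with 5% FBS and 2 mM L-glutamine, plated at 5000–40,000 cells/well by doubling time, preincubated 24 h at 37 °C with 5% CO2. Compounds were diluted from DMSO stocks and given for 48 h, at five concentrations for dose response. A time-zero plate was TCA-fixed. Cells were TCA-fixed, stained with 0.4% SRB and read at 515 nm, with growth expressed relative to untreated controls.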

CCRF-CEM = assay: Antitumor activity against human CCRF-CEM cells after 48 hrs by SRB assay; how it was run: as §3
HT-29 = assay: Antiproliferative activity against human HT-29 cells after 48 hrs by SRB assay; details: HT-29, 48 h; how it was run: as §3
SF-268 [6] = assay: Antitumor activity against human SF268 cells after 48 hrs by SRB assay; details: SF-268, 48 h; how it was run: as §3
[7] = read-out: LC50 (the source's name)
[8] = read-out: pLC50 (the source's name) (converted)

`COc1cc(/C(=C2\O[C@@H]([C@H]3COC(C)(C)O3)[C@H]3OC(C)(C)O[C@@H]23)c2ccc3ccccc3c2)cc(OC)c1OC` gave an Activity (DU-145) of 2.86%, an Activity (SF-268 [1]) of -16.94% and an Activity (HL-60(TB) [2]) of 59.17%. For the same compound, the Activity (K562) was 28.12%, the Activity (SR) was 51.36% and the Activity (NCI-H460) was 43.38%. For the same compound, the Activity (NCI-H226) was 66.92%, the Activity (SNB-75) was 41.12% and the Activity (U-251) was 18%. It also gave an Activity (M14) of 62.78%, an Activity (UACC-257) of 45.86% and an Activity (OVCAR-3) of -6.76%. The Activity (NCI/ADR-RES) was 25.91%, the Activity (786-0) was -1.42% and the Activity (ACHN) was 0.86%. For the same compound, the Activity (TK-10) was 22.74%, the Activity (UO-31 [3]) was 46.81% and the GI50 (KM12) was 6 µM. It also gave an LC50 (KM12) of over 100 µM, a TGI (KM12) of over 100 µM and a GI50 (T47D; read-out: GI50) of 3.45 µM. It also gave a CC50 (T47D; [7]) of over 100 µM, a TGI (T47D; read-out: TGI) of 40.6 µM and a GI50 (T47D; read-out: pGI50 (converted)) of 3.47 µM. It also gave a CC50 (T47D; [8]) of over 100 µM, a TGI (T47D; read-out: pTGI (converted)) of 40.7 µM and a GI50 (UO-31 [4]; read-out: GI50) of 3.47 µM. The CC50 (UO-31 [4]; [7]) was over 100 µM, the TGI (UO-31 [4]; read-out: TGI) was over 100 µM and the GI50 (UO-31 [4]; read-out: pGI50 (converted)) was 3.47 µM. The CC50 (UO-31 [4]; [8]) was over 100 µM, the TGI (UO-31 [4]; read-out: pTGI (converted)) was over 100 µM and the GI50 (UACC-62; read-out: GI50) was 7.13 µM. The CC50 (UACC-62; [7]) was over 100 µM, the TGI (UACC-62; read-out: TGI) was 67.9 µM and the GI50 (UACC-62; read-out: pGI50 (converted)) was 3.31 µM. It also gave a CC50 (UACC-62; [8]) of over 100 µM, a TGI (UACC-62; read-out: pTGI (converted)) of 67.6 µM and a GI50 (HL-60(TB) [5]; read-out: GI50) of 74.9 µM. It also gave a CC50 (HL-60(TB) [5]; [7]) of over 100 µM, a TGI (HL-60(TB) [5]; read-out: TGI) of over 100 µM and a GI50 (HL-60(TB) [5]; read-out: pGI50 (converted)) of 74.1 µM. For the same compound, the CC50 (HL-60(TB) [5]; [8]) was over 100 µM, the TGI (HL-60(TB) [5]; read-out: pTGI (converted)) was over 100 µM and the GI50 (CCRF-CEM; read-out: GI50) was 48.3 µM. The CC50 (CCRF-CEM; [7]) was over 100 µM, the TGI (CCRF-CEM; read-out: TGI) was over 100 µM and the GI50 (CCRF-CEM; read-out: pGI50 (converted)) was 47.9 µM. The CC50 (CCRF-CEM; [8]) was over 100 µM, the TGI (CCRF-CEM; read-out: pTGI) was over 100 µM and the LC50 (50% net cell kill) (HT-29) was over 100 µM. The GI50 (HT-29; read-out: GI50) was 6 µM, the TGI (HT-29; read-out: TGI) was over 100 µM and the GI50 (HT-29; read-out: pGI50 (converted)) was 6.03 µM. The CC50 (HT-29; [8]) was over 100 µM, the TGI (HT-29; read-out: pTGI (converted)) was over 100 µM and the LC50 (concentration killing 50% of cells relative to time zero) (SF-268 [6]) was over 100 µM. For the same compound, the GI50 (SF-268 [6]; read-out: GI50) was 3.13 µM, the TGI (SF-268 [6]; read-out: TGI) was 15.9 µM and the GI50 (SF-268 [6]; read-out: pGI50 (converted)) was 3.09 µM. For the same compound, the CC50 (SF-268 [6]; [8]) was over 100 µM and the TGI (SF-268 [6]; read-out: pTGI (converted)) was over 100 µM.
